Experimental data taken from BindingDB's records for doi:10.1016/j.ejmech.2011.10.026 (National Cheng Kung University, 2012).

biological target: T1, Nitric oxide synthase, inducible (Mus musculus, UniProt P29477); experiment: Inhibition of iNOS-mediated nitric oxide production in LPS-stimulated mouse BV2 cells measured after 24 hrs of post-stimulation by Griess reaction method
T1 sequence (P29477 whole entry): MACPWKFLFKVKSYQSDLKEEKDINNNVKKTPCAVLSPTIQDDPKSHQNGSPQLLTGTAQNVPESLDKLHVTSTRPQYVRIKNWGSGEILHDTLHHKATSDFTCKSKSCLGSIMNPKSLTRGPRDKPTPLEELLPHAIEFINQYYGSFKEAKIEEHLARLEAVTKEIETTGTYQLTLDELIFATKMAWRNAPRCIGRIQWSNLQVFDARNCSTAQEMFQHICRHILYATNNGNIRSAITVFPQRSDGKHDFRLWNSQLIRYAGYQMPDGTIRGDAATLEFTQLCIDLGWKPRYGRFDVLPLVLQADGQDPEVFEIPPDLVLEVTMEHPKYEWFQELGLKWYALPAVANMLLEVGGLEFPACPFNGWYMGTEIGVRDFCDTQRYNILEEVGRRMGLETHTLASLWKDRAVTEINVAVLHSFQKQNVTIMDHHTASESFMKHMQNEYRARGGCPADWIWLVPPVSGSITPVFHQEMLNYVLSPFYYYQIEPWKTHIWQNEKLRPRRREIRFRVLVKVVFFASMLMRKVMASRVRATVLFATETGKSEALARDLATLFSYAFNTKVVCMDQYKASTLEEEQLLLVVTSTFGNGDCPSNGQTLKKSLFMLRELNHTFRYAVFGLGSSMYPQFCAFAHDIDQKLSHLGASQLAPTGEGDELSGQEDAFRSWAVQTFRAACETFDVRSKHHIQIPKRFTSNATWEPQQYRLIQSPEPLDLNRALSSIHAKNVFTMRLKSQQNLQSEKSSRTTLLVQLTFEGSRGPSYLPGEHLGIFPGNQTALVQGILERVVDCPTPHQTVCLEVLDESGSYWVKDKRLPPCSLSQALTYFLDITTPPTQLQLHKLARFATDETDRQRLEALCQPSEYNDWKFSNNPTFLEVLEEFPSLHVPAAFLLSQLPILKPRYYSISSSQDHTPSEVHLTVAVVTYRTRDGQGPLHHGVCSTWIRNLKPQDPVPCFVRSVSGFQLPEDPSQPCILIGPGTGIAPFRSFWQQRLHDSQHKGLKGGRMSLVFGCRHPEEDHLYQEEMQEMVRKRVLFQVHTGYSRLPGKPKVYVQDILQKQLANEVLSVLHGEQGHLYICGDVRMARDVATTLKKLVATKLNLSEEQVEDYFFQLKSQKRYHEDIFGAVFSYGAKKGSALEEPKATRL
In short: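 Murine BV2 microglia in DMEM with 5% FBS were given compound at 1–50 µM and stimulated with LPS 0.5 µg/mL. Nitrite accumulated in the medium was measured by Griess reagent 24 h after stimulation. IC50 given as mean ± SEM of three experiments on different days using cells from different passages.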

| SMILES | IC50 |
| --- | --- |
| COc1cccc(/C=C/C(=O)c2cc(C(=O)/C=C/c3cccc(OC)c3OC)c(O)cc2O)c1OC | 1.82 µM |
| COc1ccc(/C=C/C(=O)c2cc(C(=O)/C=C/c3ccc(OC)c(OC)c3OC)c(O)cc2O)c(OC)c1OC | 7.04 µM |
| COc1ccc(/C=C/C(=O)c2cc(C(=O)/C=C/c3ccc(OC)c(OC)c3)c(O)cc2O)cc1OC | 0.95 µM |
| COc1ccc(/C=C/C(=O)c2cc(C(=O)/C=C/c3ccc(OC)cc3)c(O)cc2O)cc1 | 25.7 µM |
| O=C(/C=C/c1ccco1)c1cc(C(=O)/C=C/c2ccco2)c(O)cc1O | 4 µM |
| CC(=O)c1cc(C(=O)C=Cc2ccc3c(c2)OCO3)c(O)cc1O | 17.7 µM |
| Cc1ccc(/C=C/C(=O)c2cc(C(=O)/C=C/c3ccc(C)o3)c(O)cc2O)o1 | 36.3 µM |
| COc1ccc(OC)c(/C=C/C(=O)c2cc(C(=O)/C=C/c3cc(OC)ccc3OC)c(O)cc2O)c1 | 23.3 µM |
| O=C(/C=C/c1ccccn1)c1cc(C(=O)/C=C/c2ccccn2)c(O)cc1O | 8.65 µM |
| Cc1ccsc1/C=C/C(=O)c1cc(C(=O)/C=C/c2sccc2C)c(O)cc1O | 43.3 µM |
| COc1cccc(/C=C/C(=O)c2cc(C(=O)/C=C/c3cccc(OC)c3)c(O)cc2O)c1 | 8.09 µM |
| O=C(/C=C/c1ccccc1)c1cc(C(=O)/C=C/c2ccccc2)c(O)cc1O | 5.44 µM |
